Data on seven compounds can be found in ChEMBL document CHEMBL4152296, “Synthesis, biological evaluation and molecular modeling of novel azaspiro dihydrotriazines as influenza virus inhibitors targeting the host factor dihydrofolate reductase (DHFR)” (Eur J Med Chem, 2018).

For orientation: EC50 means the concentration at which the effect is half-maximal. The term CC50 denotes the concentration giving 50% cytotoxicity. The term Ki denotes a dissociation constant, usually derived from enzyme kinetics or from competition with a known ligand.

Structures are written as SMILES. Activity calls are given as the source filed them. The rule behind the calls is not given here. Some results are limits rather than exact numbers.

One series has as its system Vero. The experiment in a line: Cytotoxicity against African green monkey Vero cells assessed as reduction in cell viability measured after 3 to 6 days by MTS assay. The format is cell-based. The note with it: chlorocebus sabaeus. A general note: Formazan colour is commonly taken as a measure of viable cells.
Series [1] deals with Vesicular stomatitis virus. The series can be described thus: Antiviral activity against Vesicular stomatitis virus infected in human HEL299 cells assessed as inhibition of virus-induced cytopathic effect after 3 to 6 days by MTS assay. The format is functional, organism-based. In general terms: Damage to the host cells serves as the signal in cytopathic effect assays.
Series [2] has as its system Mammalian orthoreovirus 1. The experiment in a line: Antiviral activity against Reovirus-1 infected in African green monkey Vero cells assessed as inhibition of virus-induced cytopathic effect after 3 to 6 days by MTS assay. The format is functional, organism-based.
Another series concerns Human coronavirus 229E. The series can be described thus: Antiviral activity against Human coronavirus 229E infected in human HEL299 cells assessed as inhibition of virus-induced cytopathic effect after 3 to 6 days by MTS assay. The format is functional, organism-based.
The subject of a further series is Sindbis virus. The experiment in a line: Antiviral activity against Sindbis virus infected in African green monkey Vero cells assessed as inhibition of virus-induced cytopathic effect after 3 to 6 days by MTS assay. The format is functional, organism-based.
The nature of series [3]: Cytotoxicity against MDCK cells assessed as alterations in normal cell morphology measured after 3 to 6 days by microscopic analysis. The format is cell-based, Canis lupus familiaris. Conditions: dog. The method in brief: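 Uninfected MDCK cultures in FCS-free Ultra MDCK medium with trypsin received five-fold compound dilutions (up to […]) for 3–6 days at 35 °C. Microscopy scored morphology, and MCC was taken as the lowest concentration causing minimal rounding, shrinking or lysis.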

The next series concerns Human alphaherpesvirus 2. The experiment in a line: Antiviral activity against Herpes simplex virus type 2 infected in human HEL299 cells assessed as inhibition of virus-induced cytopathic effect after 3 to 6 days by MTS assay. The format is functional, organism-based.
The test system of a further series is Human adenovirus 2. The experiment in a line: Antiviral activity against Human adenovirus type 2 infected in human HEL299 cells assessed as inhibition of virus-induced cytopathic effect after 3 to 6 days by MTS assay. The format is functional, organism-based.
In the next series the test system is Coxsackievirus B4. The experiment in a line: Antiviral activity against Coxsackie B4 virus infected in human HeLa cells assessed as inhibition of virus-induced cytopathic effect after 3 to 6 days by MTS assay. The format is functional, organism-based.
The test system of series [4] is Respiratory syncytial virus. The series can be described thus: Antiviral activity against Respiratory syncytial virus Long infected in human HeLa cells assessed as inhibition of virus-induced cytopathic effect after 3 to 6 days by MTS based microscopy. The format is functional, organism-based.
The next series relates to MDCK. The experiment in a line: Cytotoxicity against MDCK cells assessed as reduction in cell viability measured after 3 to 6 days by MTS assay. The note with it: dog. The format is cell-based, Canis lupus familiaris. The method, boiled down: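 Mock-infected MDCK plates were run in parallel (FCS-free Ultra MDCK medium with TPCK-trypsin) with serial five-fold dilutions up to […], 35 °C for 3–6 days. CC50 was interpolated from semi-log dose-response curves; mean of two or three experiments.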

Another series has as its system Influenza B virus. The experiment in a line: Antiviral activity against Influenza B virus B/Ned/537/05 infected in MDCK cells assessed as protection against virus-induced reduction in cell viability after 3 to 6 days by MTS assay. The format is functional, organism-based. Conditions: B/Ned/537/05, MDCK. The method in brief: (§1)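 MDCK cells seeded at 9000/well and infected one day later (semiconfluent) with 100 CCID50 virus. Medium was FCS-free Ultra MDCK with 2 μg/mL TPCK-trypsin. Serial five-fold compound dilutions (top 100 μM) were added with the virus, followed by 3–6 days at 35 °C. MTS read-out gave % protection versus virus and mock controls. EC50 was interpolated from semi-log curves; mean of two or three experiments.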

The next series has as its system Human alphaherpesvirus 1. The series can be described thus: Antiviral activity against Herpes simplex virus type 1 infected in human HEL299 cells assessed as inhibition of virus-induced cytopathic effect after 3 to 6 days by MTS assay. The format is functional, organism-based.
The test system of series [5] is Human immunodeficiency virus. The experiment in a line: Antiviral activity against HIV. The format is functional, organism-based.
The subject of another series is Punta Toro virus. The experiment in a line: Antiviral activity against Punta Toro virus infected in African green monkey Vero cells assessed as inhibition of virus-induced cytopathic effect after 3 to 6 days by MTS assay. The format is functional, organism-based.
A further series has as its system Vaccinia virus. The experiment in a line: Antiviral activity against Vaccinia virus infected in human HEL299 cells assessed as inhibition of virus-induced cytopathic effect after 3 to 6 days by MTS assay. Conditions: Orthopoxvirus vaccinia. The format is functional, organism-based.
Series [6] is described as follows: Cytotoxicity against human HeLa cells assessed as alterations in normal cell morphology measured after 3 to 6 days by microscopic analysis. The format is cell-based. The method in brief: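 Mock-infected HeLa cultures in 2% FCS medium received serial five-fold dilutions […] for 3–6 days at 37 °C. MCC was the lowest concentration giving microscopically visible minimal change in cell morphology (rounding, shrinking, lysis).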

The next series concerns Yellow fever virus. The series can be described thus: Antiviral activity against Yellow fever virus infected in African green monkey Vero cells assessed as inhibition of virus-induced cytopathic effect after 3 to 6 days by MTS assay. The format is functional, organism-based.
Another series deals with Influenza A virus. The experiment in a line: Antiviral activity against Influenza A virus (A/Puerto Rico/8/34(H1N1)) infected in MDCK cells assessed as protection against virus-induced reduction in cell viability after 3 to 6 days by MTS assay. The format is functional, organism-based. Conditions: A/Puerto Rico/8/1934(H1N1). The method in brief:
as §1

The test system of a further series is Human respirovirus 3. The series can be described thus: Antiviral activity against Parainfluenza virus 3 infected in African green monkey Vero cells assessed as inhibition of virus-induced cytopathic effect after 3 to 6 days by MTS assay. The format is functional, organism-based.
A further series has as its target T1, Dihydrofolate reductase (Homo sapiens, UniProt P00374).
T1 sequence (P00374 whole entry): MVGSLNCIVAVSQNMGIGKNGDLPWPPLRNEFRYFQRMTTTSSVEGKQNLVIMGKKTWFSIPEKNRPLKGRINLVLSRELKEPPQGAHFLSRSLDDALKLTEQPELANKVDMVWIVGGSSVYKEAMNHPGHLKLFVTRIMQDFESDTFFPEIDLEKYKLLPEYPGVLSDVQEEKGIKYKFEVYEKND
The experiment in a line: Binding affinity to human recombinant DHFR using dihydrofolate as substrate after 180 secs by spectrophotometric method. The method, boiled down: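 Recombinant human DHFR (0.42 μM) in TES buffer with inhibitor, 60 μM DHF, and 120 μM NADPH added last to start the reaction. Absorbance at 340 nm was followed for 180 s. Six concentrations (1–32 μM) were run in duplicate. IC50 came from Dixon plots assuming competitive inhibition. Ki = IC50/(1+[S]/Km), with DHF Km 5 μM.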

For `CCS(=O)(=O)N1CCC2(CC1)N=C(N)N=C(N)N2CCOC`, in the series with Vero, the Activity result was “Non-Toxic”. For the same compound, the result (in series [1]; in series [2]; in the series on Human coronavirus 229E; with Sindbis virus; with Human alphaherpesvirus 2; in the series on Human adenovirus 2) was inactive. Moreover, the result (in the series with Coxsackievirus B4; with Human alphaherpesvirus 1; in [5]; in the series with Punta Toro virus; with Vaccinia virus; in the series on Yellow fever virus) was inactive. For the same compound, the result in the series with Human respirovirus 3 was inactive. In addition, the MCC in series [3] and in series [6] was more than 100 µM throughout. The EC50 was more than 100 µM in [4], 3 µM in the series with Influenza B virus and more than 100 µM with Influenza A virus. For the same compound, the CC50 in the series on MDCK was more than 100 µM. At Dihydrofolate reductase, the Ki is 1.4 µM.
As to `COc1cccc(N2C(N)=NC(N)=NC23CCNCC3)c1`, the Activity entry in the series on Vero is “Non-Toxic”. For the same compound, the outcome (in series [1]; in series [2]; in the series on Human coronavirus 229E; in the series on Sindbis virus; in the series with Human alphaherpesvirus 2; with Human adenovirus 2) was inactive. The result (with Coxsackievirus B4; in the series with Human alphaherpesvirus 1; in series [5]; in the series on Punta Toro virus; with Vaccinia virus; in the series on Yellow fever virus) was inactive. In addition, the result in the series with Human respirovirus 3 was inactive. The MCC in series [3] and in [6] was more than 100 µM in each case. For the same compound, the EC50 (in series [4]; with Influenza B virus; in the series on Influenza A virus) was more than 100 µM each time. Moreover, the CC50 in the series on MDCK is more than 100 µM.
For `COCCN1C(N)=NC(N)=NC12CCN(C(=O)Nc1ccc(OC)cc1)CC2`, the Activity entry in the series on Vero is recorded as “Non-Toxic”. Further, the outcome (in [1]; in series [2]; in the series with Human coronavirus 229E; with Sindbis virus; with Human alphaherpesvirus 2; with Human adenovirus 2) was inactive. Further, the outcome (in the series on Coxsackievirus B4; in the series on Human alphaherpesvirus 1; in series [5]; with Punta Toro virus; in the series on Vaccinia virus; with Yellow fever virus) was inactive. Moreover, the outcome in the series with Human respirovirus 3 was inactive. Besides, the MCC in series [3] and in series [6] was more than 100 µM in each case. The EC50 (in [4]; in the series with Influenza B virus; with Influenza A virus) was more than 100 µM throughout. In addition, the CC50 with MDCK was more than 100 µM.
`COc1cccc(N2C(N)=NC(N)=NC23CCN(C(=O)c2ccc(C(F)(F)F)cc2C)CC3)c1`: in the series with Vero, the Activity entry is given as “Non-Toxic”. Moreover, the outcome (in series [1]; in series [2]; with Human coronavirus 229E; with Sindbis virus; in the series on Human alphaherpesvirus 2; in the series on Human adenovirus 2) was inactive. The result (in the series on Coxsackievirus B4; with Human alphaherpesvirus 1; in series [5]; in the series with Punta Toro virus; with Vaccinia virus; with Yellow fever virus) was inactive. Further, the result in the series on Human respirovirus 3 was inactive. Besides, the MCC in series [3] and in series [6] was more than 100 µM throughout. Further, the EC50 (in [4]; in the series on Influenza B virus; with Influenza A virus) was more than 100 µM throughout. Further, the CC50 in the series with MDCK was more than 100 µM.
For the compound `COCCN1C(N)=NC(N)=NC12CCN(C(=O)c1cccn1C)CC2`, the Activity result with Vero is on record as “Non-Toxic”. Further, the outcome (in [1]; in [2]; in the series with Human coronavirus 229E; in the series on Sindbis virus; in the series with Human alphaherpesvirus 2; in the series with Human adenovirus 2) was inactive. For the same compound, the outcome (in the series on Coxsackievirus B4; with Human alphaherpesvirus 1; in series [5]; in the series on Punta Toro virus; with Vaccinia virus; with Yellow fever virus) was inactive. In the series with Human respirovirus 3, the outcome was inactive. The MCC in [3] and in [6] was more than 100 µM throughout. Besides, the EC50 (in series [4]; in the series with Influenza B virus; in the series on Influenza A virus) was more than 100 µM each time. The CC50 in the series with MDCK was more than 100 µM.
For `CC(C)(C)OC(=O)N1CCC2(CC1)N=C(N)N=C(N)N2Cc1cccc(Cl)c1`, the Activity entry with Vero is given as “Non-Toxic”. For the same compound, the result (in series [1]; in [2]; in the series with Human coronavirus 229E; in the series on Sindbis virus; in the series on Human alphaherpesvirus 2; in the series on Human adenovirus 2) was inactive. Further, the result (with Coxsackievirus B4; in the series with Human alphaherpesvirus 1; in series [5]; with Punta Toro virus; in the series on Vaccinia virus; in the series with Yellow fever virus) was inactive. In the series with Human respirovirus 3, the outcome was inactive. In addition, the MCC in series [3] and in series [6] was more than 100 µM throughout. Besides, the EC50 (in series [4]; with Influenza B virus; in the series with Influenza A virus) was more than 100 µM throughout. The CC50 in the series on MDCK was more than 100 µM.
Regarding `CC(C)(C)OC(=O)N1CCC2(CC1)N=C(N)N=C(N)N2c1cccc(Cl)c1`, the Activity entry in the series with Vero is listed as “Non-Toxic”. The result (in [1]; in series [2]; in the series with Human coronavirus 229E; with Sindbis virus; in the series on Human alphaherpesvirus 2; with Human adenovirus 2) was inactive. The result (in the series with Coxsackievirus B4; in the series with Human alphaherpesvirus 1; in series [5]; in the series with Punta Toro virus; with Vaccinia virus; with Yellow fever virus) was inactive. Further, in the series with Human respirovirus 3, the result was inactive. Moreover, the MCC in series [3] is not below 20 µM; in series [6], more than 100 µM. The figures for the concentration for a half-maximal effect (EC50) (in series [4]; with Influenza B virus; in the series on Influenza A virus) were more than 100 µM, 24 µM and 11 µM, respectively. Also, in the series on MDCK, the CC50 was more than 100 µM.
